Experimental data taken from ChEMBL document CHEMBL4028913, “Discovery of Novel Potent VEGFR-2 Inhibitors Exerting Significant Antiproliferative Activity against Cancer Cell Lines” (J Med Chem, 2018).
Calls of active or inactive are those of the source. The rule behind the calls is not given here.

Columns and labels:
[1] = Potency index, ratio of sunitinib TGI to test compound TGI for human renal cancer cells; type: functional, Renal cancer cell
SK-MEL-28 = assay: Cytotoxicity against human SK-MEL-28 cells after 48 hrs by SRB assay; type: functional; details: SK-MEL-28, 48 h
Outline: (§1)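 NCI-60 panel; cells grown in RPMI 1640 with 5% FBS and 2 mM L-glutamine, plated at 5000–40 000 cells/well by doubling time, preincubated 24 h (37 °C, 5% CO2). Drug added at five concentrations, 1-log steps from 10−4 to 10−8 M, for 48 h. Fixed with TCA, stained with 0.4% SRB, absorbance read at 515 nm. Percent growth computed against time-zero and untreated controls; GI50, TGI and LC50 derived.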

Leukemia cell = assay: Potency index, ratio of sunitinib GI50 to test compound GI50 for human leukemia cells; type: functional
Outline: (§2)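 GI50 is the concentration giving 50% reduction in net protein increase relative to control. Potency index is the reference-drug GI50 divided by the test-compound GI50.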

[2] = target: Ephrin type-A receptor 3 (Homo sapiens) (UniProt P29320); assay: Inhibition of human EPHA3 at 0.5 uM relative to control
Ephrin type-A receptor 3 (Homo sapiens), sequence (P29320 whole entry): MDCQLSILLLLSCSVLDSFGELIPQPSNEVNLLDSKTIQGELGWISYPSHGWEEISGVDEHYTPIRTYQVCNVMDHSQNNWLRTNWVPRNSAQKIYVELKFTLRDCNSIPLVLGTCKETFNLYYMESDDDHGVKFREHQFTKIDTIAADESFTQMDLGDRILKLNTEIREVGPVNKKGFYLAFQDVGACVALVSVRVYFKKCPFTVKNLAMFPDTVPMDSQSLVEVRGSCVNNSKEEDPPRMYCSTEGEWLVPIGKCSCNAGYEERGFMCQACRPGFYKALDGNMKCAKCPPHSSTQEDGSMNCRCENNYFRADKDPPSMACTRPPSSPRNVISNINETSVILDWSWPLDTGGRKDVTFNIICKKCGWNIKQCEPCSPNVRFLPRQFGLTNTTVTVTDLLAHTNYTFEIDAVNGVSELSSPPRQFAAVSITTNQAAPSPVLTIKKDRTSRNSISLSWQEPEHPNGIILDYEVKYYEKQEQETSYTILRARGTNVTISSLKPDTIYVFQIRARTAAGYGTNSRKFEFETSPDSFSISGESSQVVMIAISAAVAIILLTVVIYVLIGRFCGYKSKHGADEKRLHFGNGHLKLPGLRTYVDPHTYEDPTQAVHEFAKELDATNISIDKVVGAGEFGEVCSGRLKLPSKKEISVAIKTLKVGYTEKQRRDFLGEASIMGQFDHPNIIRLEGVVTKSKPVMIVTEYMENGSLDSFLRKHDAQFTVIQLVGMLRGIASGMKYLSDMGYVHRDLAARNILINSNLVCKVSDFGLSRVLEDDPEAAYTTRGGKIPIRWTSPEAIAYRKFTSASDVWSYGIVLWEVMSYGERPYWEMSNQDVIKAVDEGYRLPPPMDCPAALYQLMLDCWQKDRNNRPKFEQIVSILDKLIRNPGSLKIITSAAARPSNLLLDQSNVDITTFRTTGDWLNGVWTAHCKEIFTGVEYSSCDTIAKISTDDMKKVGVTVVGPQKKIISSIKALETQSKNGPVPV

UACC-257 = assay: Cytotoxicity against human UACC257 cells after 48 hrs by SRB assay; type: functional; details: UACC-257, 48 h
Outline: (§3)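 NCI-60 panel, five doses at 1-log steps from 10−4 to 10−8 M. Cells grown in RPMI 1640 with 5% FBS and 2 mM L-glutamine, seeded at 5000–40 000 cells/well and preincubated 24 h. Tz plates were TCA-fixed at drug addition. Drug exposure 48 h at 37 °C, then TCA fixation, 0.4% SRB stain and absorbance at 515 nm. GI50 taken from percent growth relative to Tz and control.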

KM12 = assay: Cytotoxicity against human KM12 cells after 48 hrs by SRB assay; type: functional; details: KM12, 48 h; outline: as §1
[3] = Potency index, ratio of sunitinib GI50 to test compound GI50 for human colon cancer cells; type: functional, Colon cancer cell; outline: as §2
786-0 = assay: Cytotoxicity against human 786-0 cells after 48 hrs by SRB assay; type: functional; details: 786-0, 48 h; outline: as §1
NCI-H460 = assay: Cytotoxicity against human NCI-H460 cells after 48 hrs by SRB assay; type: functional; details: NCI-H460, 48 h; outline: as §1
[4] = target: Proto-oncogene tyrosine-protein kinase Src (Homo sapiens) (UniProt P12931); details: at 0.5 µM
Proto-oncogene tyrosine-protein kinase Src (Homo sapiens), sequence (P12931 2-536 limits assumed): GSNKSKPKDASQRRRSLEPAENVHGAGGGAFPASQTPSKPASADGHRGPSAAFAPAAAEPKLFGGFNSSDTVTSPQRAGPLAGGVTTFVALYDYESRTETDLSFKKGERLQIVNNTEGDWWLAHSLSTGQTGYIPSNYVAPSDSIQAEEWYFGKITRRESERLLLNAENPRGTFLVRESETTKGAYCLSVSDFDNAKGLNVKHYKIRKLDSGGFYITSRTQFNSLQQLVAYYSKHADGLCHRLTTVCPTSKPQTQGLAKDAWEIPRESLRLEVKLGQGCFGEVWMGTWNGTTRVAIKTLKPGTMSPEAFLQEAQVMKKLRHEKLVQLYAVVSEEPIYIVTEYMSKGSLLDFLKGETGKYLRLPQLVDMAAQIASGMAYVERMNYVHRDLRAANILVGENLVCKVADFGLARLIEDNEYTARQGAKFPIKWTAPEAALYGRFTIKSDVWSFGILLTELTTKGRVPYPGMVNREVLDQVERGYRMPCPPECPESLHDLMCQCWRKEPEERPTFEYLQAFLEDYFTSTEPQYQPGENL

MDA-MB-231 = assay: Cytotoxicity against human MDA-MB-231 cells after 48 hrs by SRB assay; type: functional; details: MDA-MB-231, 48 h; outline: as §1
LOX IMVI = assay: Cytotoxicity against human LOXIMVI cells after 48 hrs by SRB assay; type: functional; outline: as §1
SW-620 = assay: Cytotoxicity against human SW620 cells after 48 hrs by SRB assay; type: functional; details: SW-620, 48 h; outline: as §3
MDA-MB-435 = assay: Growth inhibition of human MDA-MB-435 cells after 72 hrs by CellTiter-Glo assay; type: functional, cell-based; details: MDA-MB-435, 72 h
Outline: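 Cells in exponential phase seeded at 2000–4000 cells/well, then exposed 72 h at 37 °C, 5% CO2 with 0.1% final DMSO. Single-point screen at 10 μM final. […] Read-out was CellTiter-Glo luminescence.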

DU-145 = assay: Cytotoxicity against human DU145 cells after 48 hrs by SRB assay; type: functional; details: DU-145, 48 h; outline: as §1
[5] = target: STE20-like serine/threonine-protein kinase (Homo sapiens) (UniProt Q9H2G2); assay: Inhibition of human SLK at 0.5 uM relative to control
STE20-like serine/threonine-protein kinase (Homo sapiens), sequence (Q9H2G2 whole entry, looked up): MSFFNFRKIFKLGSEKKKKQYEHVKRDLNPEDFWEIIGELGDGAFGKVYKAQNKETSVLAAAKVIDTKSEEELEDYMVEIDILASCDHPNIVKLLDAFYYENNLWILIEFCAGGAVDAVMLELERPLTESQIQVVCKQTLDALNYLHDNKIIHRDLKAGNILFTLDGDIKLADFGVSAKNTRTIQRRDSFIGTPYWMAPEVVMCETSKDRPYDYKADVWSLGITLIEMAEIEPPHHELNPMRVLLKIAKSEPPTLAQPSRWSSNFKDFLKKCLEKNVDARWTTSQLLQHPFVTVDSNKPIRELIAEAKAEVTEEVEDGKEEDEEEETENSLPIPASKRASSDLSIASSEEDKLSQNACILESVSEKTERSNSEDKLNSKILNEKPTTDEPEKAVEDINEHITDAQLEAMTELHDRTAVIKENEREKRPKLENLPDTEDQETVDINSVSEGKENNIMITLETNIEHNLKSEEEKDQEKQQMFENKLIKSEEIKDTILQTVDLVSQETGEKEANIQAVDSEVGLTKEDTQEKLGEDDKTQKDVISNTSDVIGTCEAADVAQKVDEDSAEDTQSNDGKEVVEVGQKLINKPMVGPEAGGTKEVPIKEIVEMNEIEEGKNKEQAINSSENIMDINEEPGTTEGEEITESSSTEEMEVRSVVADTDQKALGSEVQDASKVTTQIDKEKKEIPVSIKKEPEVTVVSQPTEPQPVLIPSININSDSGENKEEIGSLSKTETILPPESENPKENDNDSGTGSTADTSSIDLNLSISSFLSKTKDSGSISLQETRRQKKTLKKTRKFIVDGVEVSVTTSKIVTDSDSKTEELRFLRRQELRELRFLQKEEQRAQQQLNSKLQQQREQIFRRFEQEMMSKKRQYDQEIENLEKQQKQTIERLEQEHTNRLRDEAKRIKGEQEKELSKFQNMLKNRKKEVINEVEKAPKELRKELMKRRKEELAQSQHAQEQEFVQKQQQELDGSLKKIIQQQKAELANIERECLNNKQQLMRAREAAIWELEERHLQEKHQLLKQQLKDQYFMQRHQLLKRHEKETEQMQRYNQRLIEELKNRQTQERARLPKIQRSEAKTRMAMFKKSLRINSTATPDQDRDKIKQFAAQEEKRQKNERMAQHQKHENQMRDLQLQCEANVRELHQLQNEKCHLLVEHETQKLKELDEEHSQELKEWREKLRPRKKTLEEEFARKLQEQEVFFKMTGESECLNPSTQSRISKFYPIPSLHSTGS

NCI-H522 = assay: Cytotoxicity against human NCI-H522 cells after 48 hrs by SRB assay; type: functional; details: NCI-H522, 48 h; outline: as §1
Melanoma cell = assay: Potency index, ratio of sorafenib GI50 to test compound GI50 for human melanoma cells; type: functional; outline: as §2
[6] = target: Vascular endothelial growth factor receptor 3 (Homo sapiens) (UniProt P35916); assay: Inhibition of human Flt4 at 0.5 uM relative to control
Vascular endothelial growth factor receptor 3 (Homo sapiens), sequence (P35916 whole entry): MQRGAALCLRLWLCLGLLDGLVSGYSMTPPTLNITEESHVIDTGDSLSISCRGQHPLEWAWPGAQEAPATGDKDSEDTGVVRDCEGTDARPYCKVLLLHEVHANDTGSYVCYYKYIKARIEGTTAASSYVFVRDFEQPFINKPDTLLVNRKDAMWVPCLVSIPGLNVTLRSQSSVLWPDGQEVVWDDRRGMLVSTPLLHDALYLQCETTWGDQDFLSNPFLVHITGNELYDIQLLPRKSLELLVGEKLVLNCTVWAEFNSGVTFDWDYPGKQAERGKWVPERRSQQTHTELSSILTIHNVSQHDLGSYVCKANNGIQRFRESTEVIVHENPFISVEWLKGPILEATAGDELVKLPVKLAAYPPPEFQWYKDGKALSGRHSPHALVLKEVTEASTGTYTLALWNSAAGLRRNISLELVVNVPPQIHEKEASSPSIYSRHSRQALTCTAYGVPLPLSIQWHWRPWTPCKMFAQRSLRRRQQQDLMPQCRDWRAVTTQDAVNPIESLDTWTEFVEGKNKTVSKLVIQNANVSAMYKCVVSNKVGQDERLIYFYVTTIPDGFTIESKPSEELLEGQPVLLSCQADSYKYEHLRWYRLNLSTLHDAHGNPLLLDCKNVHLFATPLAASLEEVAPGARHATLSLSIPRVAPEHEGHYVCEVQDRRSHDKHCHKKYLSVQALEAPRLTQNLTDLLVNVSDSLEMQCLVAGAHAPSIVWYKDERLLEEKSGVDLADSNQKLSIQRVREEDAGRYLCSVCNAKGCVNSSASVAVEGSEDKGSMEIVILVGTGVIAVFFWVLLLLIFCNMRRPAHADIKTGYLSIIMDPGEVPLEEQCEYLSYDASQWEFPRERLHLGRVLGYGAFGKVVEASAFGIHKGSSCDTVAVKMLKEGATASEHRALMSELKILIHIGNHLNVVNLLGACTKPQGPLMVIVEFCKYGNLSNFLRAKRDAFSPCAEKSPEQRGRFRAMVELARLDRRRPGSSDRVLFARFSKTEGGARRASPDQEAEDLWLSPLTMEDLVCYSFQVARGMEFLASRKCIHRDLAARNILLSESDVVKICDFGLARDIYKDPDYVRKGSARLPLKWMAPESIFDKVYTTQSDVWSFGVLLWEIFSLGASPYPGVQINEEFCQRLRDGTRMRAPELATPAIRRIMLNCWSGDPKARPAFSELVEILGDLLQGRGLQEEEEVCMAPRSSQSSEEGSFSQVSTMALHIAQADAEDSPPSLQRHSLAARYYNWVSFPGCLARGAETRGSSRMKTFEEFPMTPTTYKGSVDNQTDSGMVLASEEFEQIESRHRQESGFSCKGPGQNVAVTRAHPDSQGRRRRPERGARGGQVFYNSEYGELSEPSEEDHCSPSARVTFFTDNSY

HT-29 = assay: Cytotoxicity against human HT-29 cells after 48 hrs by SRB assay; type: functional; details: HT-29, 48 h; outline: as §1
[7] = read-out: LC50 (the source's name)

In the case of COc1cc2ncnc(Oc3ccc(NC(=O)Nc4ccc(CN5CCOCC5)c(C(F)(F)F)c4)c4ccccc34)c2cc1OC, the Ratio [1] is reported as 3.2, the GI50 (SK-MEL-28) is reported as 0.89 µM and the TGI (SK-MEL-28) is reported as 4.79 µM. For the same compound, the CC50 (SK-MEL-28; [7]) was 42.7 µM, the RatioGI50 (Leukemia cell) was 5 - 7.7 and the inhibition [2] was “Active”. For the same compound, the GI50 (UACC-257) was 0.79 µM, the TGI (UACC-257) was 3.98 µM and the CC50 (UACC-257; [7]) was 47.9 µM. For the same compound, the GI50 (KM12) was 0.2 µM, the TGI (KM12) was 2.51 µM and the CC50 (KM12; [7]) was > 100 µM. The RatioGI50 [3] was 1.1 - 3.7, the GI50 (786-0) was 0.79 µM and the TGI (786-0) was 5.37 µM. The CC50 (786-0; [7]) was 26.9 µM, the GI50 (NCI-H460) was 1.41 µM and the TGI (NCI-H460) was 4.27 µM. The CC50 (NCI-H460; [7]) was 25.7 µM, the inhibition [4] was “Active” and the GI50 (MDA-MB-231) was 1.15 µM. For the same compound, the TGI (MDA-MB-231) was 7.94 µM, the CC50 (MDA-MB-231; [7]) was 42.7 µM and the GI50 (LOX IMVI) was 1.1 µM. The TGI (LOX IMVI) was 2.82 µM, the CC50 (LOX IMVI; [7]) was 7.24 µM and the GI50 (SW-620) was 1.1 µM. For the same compound, the TGI (SW-620) was 11.8 µM, the CC50 (SW-620; [7]) was > 100 µM and the IC50 (MDA-MB-435) was 2.36 µM. For the same compound, the GI50 (DU-145) was 1.55 µM, the TGI (DU-145) was 13.2 µM and the CC50 (DU-145; [7]) was 44.7 µM. For the same compound, the inhibition [5] was “Active”, the GI50 (NCI-H522) was 0.31 µM and the TGI (NCI-H522) was 3.8 µM. For the same compound, the CC50 (NCI-H522; [7]) was > 100 µM, the RatioGI50 (Melanoma cell) was 1.6 - 2.9 and the inhibition [6] was “Active”. For the same compound, the GI50 (HT-29) was 0.45 µM, the TGI (HT-29) was 13.2 µM and the CC50 (HT-29; [7]) was > 100 µM.
